Experimental data published in ChEMBL document CHEMBL4396917, “Synthesis and biological evaluation of novel benzylidene-succinimide derivatives as noncytotoxic antiangiogenic inhibitors with anticolorectal cancer activity in vivo” (Eur J Med Chem, 2019).
Calls of active or inactive are those of the source. The rule behind the calls is not given here.

Key:
[1] = tested on: HT-29; test: Inhibition of Akt/mTOR signalling in human HT-29 cells assessed as reduction in mTOR phosphorylation at Ser2448 residue incubated for 24 hrs by immunoblot analysis; assay type: cell-based
Summary of the method: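 HT29 cells were exposed to the indicated concentrations for 24 h. Cell lysates were then immunoblotted for the phosphorylated proteins.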

[2] = tested on: HT-29; test: Induction of apoptosis in human HT-29 cells assessed as early apoptotic cells at 5 uM after 72 hrs by Annexin V-FITC/propidium iodide staining based flow cytometric analysis (reference value: 5.3%); assay type: cell-based; conditions: ht-29, 72 h
[3] = tested on: Mus musculus; test: Antiangiogenic activity in Matrigel plug angiogenic Balb/c mouse model assessed as impaired vascularization by measuring loss of red colour in VEGF-supplemented matrigel at 20 to 60 mg/kg, sc measured after 15 days; assay type: functional, organism-based
Summary of the method: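 Balb/c nude mice (6–8 weeks), three groups, injected subcutaneously with 400 μL Matrigel alone or with VEGF (250 ng/mL) and/or compound; after 15 days plugs removed, weighed and photographed.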

[4] = Induction of apoptosis in human HT-29 cells assessed as viable cells at 1 uM after 24 hrs by Annexin V-FITC/propidium iodide staining based flow cytometric analysis (reference value: 80.8%); assay type: cell-based; conditions: read-out: Activity
[5] = Induction of apoptosis in VEGF-stimulated HUVEC assessed as viable cells at 1 uM after 24 hrs by Annexin V-FITC/propidium iodide staining based flow cytometric analysis (reference value: 69.6%); assay type: cell-based; conditions: human, read-out: Activity
Summary of the method: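 HUVECs plated at 5×10^5 per well and treated 24 h with 1, 5, 10 or 20 μM. Detached and adherent cells were pooled, washed in ice-cold PBS and resuspended in fresh medium. 1×10^5 cells were stained with annexin-V-FITC in annexin-V buffer for 20 min in the dark, then PI (50 μg/mL) was added. Read-out by flow cytometry.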

[6] = tested on: HT-29; test: Antitumor activity against human HT-29 cells xenografted in mouse assessed as large areas of late apoptotic and necrotic cells in tumor at 20 to 60 mg/kg, po administered every other day for 3 weeks and measured at 20 days post treatment by H and E staining based assay; assay type: functional, organism-based
[7] = tested on: HT-29; test: Induction of apoptosis in human HT-29 cells assessed as necrotic cells at 5 uM after 48 hrs by Annexin V-FITC/propidium iodide staining based flow cytometric analysis (reference value: 1.3%); assay type: cell-based; conditions: ht-29, 48 h

COc1ccc(NC(=O)c2cccc(/C=C3\CC(=O)N(c4ccc(C)cc4)C3=O)c2)cc1
inhibition [1]: Dose-dependent effect
Activity [2]: 9.8%
Activity [3]: Active
viability at 24 h, 1 µM [4]: 79.9%
viability at 24 h, 1 µM [5]: 72.6%
Activity [6]: Active
Activity [7]: 1.1%
